ASAP1 inh: inhibitors of human ASAP1 ArfGAP activity, primary screen, biochemical, fluorescence polarization | Arf-GAP with SH3 domain, ANK repeat and PH domain-containing protein 1 (Homo sapiens), … | ASAP1-stimulated ARF1 GTP hydrolysis, GDP FP detection | inhibition, % at 16.5 µM | 0.19% of 360,000 active | AID 624377, 2012; in the data active = inhibition above about 25%;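 note: 0% = vehicle with enzyme and substrate and 100% = no enzyme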
TDP2 inh: human TDP2 enzyme inhibitors, primary screen, biochemical, epi absorbance, recombinant enzyme | Tyrosyl-DNA phosphodiesterase 2 (Homo sapiens), O95551 | T5PNP hydrolysis, p-nitrophenol absorbance 415 nm | inhibition, % at 12.8 µM | 0.34% of 370,000 active | AID 720702, 2013;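 active = inhibition above the mean of all tested compounds plus 3 SD, set per campaign, cut at about 25% in these data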;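 note: 0% = DMSO with enzyme and 100% = buffer with substrate but no TDP2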
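Evaluation: % inhibition relative to enzyme-containing and enzyme-free wells. Material: recombinant human TDP2. Benchmarks: enzyme-free and DMSO wells. Timing: enzyme reaction with compound for 2 h at 37 °C. Compound dosing: 12.8 µM only. Measured by: p-Nitrophenol epi absorbance. Reagent: T5PNP substrate at 5 mM, a TopII-DNA adduct mimic. Replication: single well per compound.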
ARFGAP1 inhibitor: inhibitors of rat ARFGAP1 GAP activity, primary screen, biochemical, fluorescence polarization, GDP tracer; Arfgap1-stimulated ARF1 GTP hydrolysis, GDP FP detection; inhibition, % at 16.5 µM; 0.26% of 360,000 active;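 active = inhibition above a per-plate limit, mean inhibition of low control wells plus 3 SD, cut at about 25% in these data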;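 note: 0% = DMSO wells with enzyme and 100% = wells lacking Arfgap1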
Target sequence (Q62848 1-136 limits assumed): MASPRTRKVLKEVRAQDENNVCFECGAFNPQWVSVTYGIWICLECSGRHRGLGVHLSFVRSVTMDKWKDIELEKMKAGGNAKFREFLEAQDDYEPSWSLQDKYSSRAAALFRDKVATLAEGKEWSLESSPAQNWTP
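System: truncated rat Arfgap1 GAP domain / Medium: HEPES-based buffer, pH 7.5 / Also added: N-terminally truncated human ARF1-GTP substrate / Incubation: enzyme reaction 120 min at 25 °C after 20 min preincubation / Measured by: FP of antibody-bound GDP Alexa 633 tracer, ex 620/em 688 nm / Replicates: singlicate, each compound tested once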
LEDGF integ inh: blockers of LEDGF/p75-dependent integrase strand transfer – biochemical, TR-FRET, high throughput, primary screen; HIV-1 integrase (with human LEDGF/p75); TR-FRET IN-LEDGF/p75 DNA integration, Eu/Cy5; inhibition, % at 3.7 µM; 0.64% of 370,000 active;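 active = inhibition above the screen-wide mean plus 3 SD, cut at about 13% in these data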;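 note: signal is the Cy5 over europium emission ratio at 671 and 618 nm; 0% = plate median of compound wells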
CASP6 VEID inh: human caspase-6 inhibitors, primary screen, biochemical, VEID-R110 fluorescence, single point, set 2; 0.53% of 350,000 active; inhibition, % at 12.5 µM; AID 686996, 2013; purified caspase-6, Z-VEID-R110 cleavage fluorescence;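 active = mean inhibition across replicates at least about 35%, with every replicate also reaching that limit, limit read from the data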;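 note: 0% = median of neutral control wells and 100% = no fluorescence left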
Target sequence (P55212 24-179 limits assumed): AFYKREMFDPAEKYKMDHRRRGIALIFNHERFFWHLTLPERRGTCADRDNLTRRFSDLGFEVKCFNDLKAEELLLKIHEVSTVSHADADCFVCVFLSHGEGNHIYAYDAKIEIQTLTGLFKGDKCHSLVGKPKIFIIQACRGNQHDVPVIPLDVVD
Target sequence (P55212 194-293 limits assumed): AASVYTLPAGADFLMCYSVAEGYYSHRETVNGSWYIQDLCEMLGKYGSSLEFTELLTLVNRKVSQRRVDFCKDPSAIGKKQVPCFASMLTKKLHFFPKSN
IN multimer act: HIV-1 IN multimer formation enhancers, counter-screen for LEDGF/p75 integration inhibitor project, biochemical, TR-FRET | shares compounds with LEDGF integ inh | AID 1053131, 2014 | activation, % at 7.7 µM | 17% of 2,000 active | TR-FRET HIV-1 integrase multimerization; in the data active = activation above about 8.9%
TRFRET interf: TR-FRET optical interference artefacts, confirmation, artefact control for LEDGF/p75-dependent integration inhibitor project, biochemical, HIV-1 IN multimerization. shares compounds with LEDGF integ inh. TR-FRET optical interference counterscreen. inhibition, % at 7.7 µM. 2,000 tested, under 10 active. AID 1053135, 2014;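 active = inhibition above the mean over all tested compounds plus 3 SD, which no compound reached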;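 note: 0% = integrase with antibodies and DMSO and 100% = antibodies without integrase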
LEDGF integ conf: inhibitors of HIV-1 IN-LEDGF/p75 DNA integration, confirmation, biochemical, TR-FRET; AID 1053136, 2014; 36% of 2,000 active; TR-FRET LEDGF/p75-dependent HIV-1 integration; shares compounds with LEDGF integ inh; inhibition, % at 3.7 µM; in the data active = inhibition above about 14%
Numbers without * were called inactive; x = no result shown. Only some compounds are listed: those with a hit (about 1.3% of all), similar ones and a draw of the others.

SMILES	ASAP1 inh	TDP2 inh	ARFGAP1 inhibitor	LEDGF integ inh	CASP6 VEID inh	IN multimer act	TRFRET interf	LEDGF integ conf
O=C1CC(NS(=O)(=O)c2ccc3ccccc3c2)CN1c1ccccc1 (stereo unspecified)	-17	15	-17	56*	-3	4	-21	4
Cc1cccc(C)c1OC1(c2ccccc2)OC(=O)c2ccccc21 (stereo unspecified)	-1	1	-14	0	x	x	x	x
O=C(NC(Cc1ccccc1)C(=O)O)/C(=C\c1ccco1)NC(=O)c1ccc(Br)cc1 (stereo unspecified)	6	-18	5	22*	x	0	-2	-2
O=C1[C@@H]2Cc3c([nH]c4ccccc34)CN2C(=O)CN1CCCCCO	14	5	10	96*	1	0	-1	-5
CC(C)c1cccc(-c2csc(C(C)(O)c3ccccc3)n2)c1 (stereo unspecified)	-7	-3	4	16*	3	0	-1	-10
COc1ccc(/C=C2/C(=O)N(c3ccccc3)N=C2C)cc1OC	-14	77*	11	27*	4	2	-8	-6
NC(c1csc(Nc2ccccn2)n1)c1ccccc1Cl (stereo unspecified)	-6	-9	-12	15*	2	-1	7	-7
C(=N\NC1=Nc2cccc3cccc1c23)/c1ccccc1	19	-1	-2	19*	x	0	-1	-7
O=c1c2cn[nH]c2[nH]c(=S)n1-c1ccccc1Cl	-10	1	5	0	2	x	x	x
O=C1CC(Nc2ccccc2)C(=O)N1c1ccc(N2CCOCC2)cc1 (stereo unspecified)	-6	-1	-4	-1	x	x	x	x
CC1=NN(c2ccccc2)C(=O)/C1=C\C=C\c1ccccc1	-5	2	-7	2	-5	x	x	x
CC(C)N1CCN(Cc2ccc(-c3ccccc3)cc2)CC1CCO (stereo unspecified)	-1	7	-6	-2	-1	x	x	x
O=C1CC(N2CCN(c3ccccc3)CC2)C(=O)N1c1cccc(Cl)c1 (stereo unspecified)	6	-19	1	1	1	x	x	x
CCOC(=O)c1cc2c(nc1NC(=S)Nc1ccccc1)CC(C)(C)OC2	-9	8	-7	18*	0	2	-8	3
CN1CCCN(S(=O)(=O)c2ccccc2)CC1	9	9	1	-1	-6	x	x	x
O=C(COC(=O)Cc1ccc(F)cc1)NCc1ccco1	7	-5	0	0	17	x	x	x
CN(CCOC(=O)/C=C/c1ccco1)Cc1ccccc1	2	0	1	23*	-1	5	-26	38*
O=C(NCCc1nc2ccccc2[nH]1)/C(=C/c1ccc(F)cc1)NC(=O)c1ccco1	-2	-4	3	-4	-2	x	x	x
CCNS(=O)(=O)c1cc(-c2nnc(OC)c3ccccc23)ccc1C	2	-8	-1	5	4	x	x	x

Bioassay records as filed in PubChem.
